In brackets after ≈: the same amount, converted by molar mass. Activity calls are given as the source filed them. The rule behind the calls is not given here.
Columns and labels:
Cryptococcus neoformans = experiment: Antimicrobial activity against Cryptococcus neoformans up to 64 ug/mL by broth microdilution susceptibility assay; type: functional, organism-based
Neisseria gonorrhoeae = experiment: Antimicrobial activity against Neisseria gonorrhoeae up to 64 ug/mL by broth microdilution susceptibility assay; type: functional, organism-based
Candida albicans = experiment: Antimicrobial activity against Candida albicans up to 64 ug/mL by broth microdilution susceptibility assay; type: functional, organism-based
Staphylococcus aureus = experiment: Antimicrobial activity against Staphylococcus aureus up to 64 ug/mL by broth microdilution susceptibility assay; type: functional, organism-based
KM-20L2 = experiment: Growth inhibition of human KM20L2 cells; type: functional
Procedure, shortened: (§1)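 Human cancer cell line panel: pancreas (BXPC-3), breast (MCF-7), CNS (SF-268), non-small-cell lung (NCI-H460), colon (KM20L2) and prostate (DU-145). Growth inhibition is reported as GI50 in µg/mL.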

NCI-H460 = experiment: Growth inhibition of human NCI-H460 cells; type: functional; procedure, shortened: as §1
SF-268 = experiment: Growth inhibition of human SF268 cells; type: functional; procedure, shortened: as §1
Escherichia coli = experiment: Antimicrobial activity against Escherichia coli up to 64 ug/mL by broth microdilution susceptibility assay; type: functional, organism-based
BXPC-3 = experiment: Growth inhibition of human BxPC3 cells; type: functional; procedure, shortened: as §1
DU-145 = experiment: Growth inhibition of human DU145 cells; type: functional; procedure, shortened: as §1
Micrococcus luteus = experiment: Antimicrobial activity against Micrococcus luteus up to 64 ug/mL by broth microdilution susceptibility assay; type: functional, organism-based
Enterococcus faecalis = experiment: Antimicrobial activity against Enterococcus faecalis up to 64 ug/mL by broth microdilution susceptibility assay; type: functional, organism-based
MCF7 = experiment: Growth inhibition of human MCF7 cells; type: functional; procedure, shortened: as §1
Enterobacter cloacae = experiment: Antimicrobial activity against Enterobacter cloacae up to 64 ug/mL by broth microdilution susceptibility assay; type: functional, organism-based
[1] = test system: Stenotrophomonas maltophilia; experiment: Antimicrobial activity against Stenotrophomonas maltophilia up to 64 ug/mL by broth microdilution susceptibility assay; type: functional, organism-based
Streptococcus pneumoniae = experiment: Antimicrobial activity against Streptococcus pneumoniae up to 64 ug/mL by broth microdilution susceptibility assay; type: functional, organism-based

Row | GI50 (NCI-H460) | GI50 (BXPC-3) | GI50 (DU-145) | GI50 (MCF7) | Compound | Activity (Cryptococcus neoformans) | Activity (Neisseria gonorrhoeae) | Activity (Candida albicans) | Activity (Staphylococcus aureus) | GI50 (KM-20L2) | GI50 (SF-268) | Activity (Escherichia coli) | Activity (Micrococcus luteus) | Activity (Enterococcus faecalis) | Activity (Enterobacter cloacae) | Activity [1] | Activity (Streptococcus pneumoniae)
1 | 9.8 µg/mL (≈ 40.8 µM) | 6.2 µg/mL (≈ 25.8 µM) | 4 µg/mL (≈ 16.6 µM) | 3.9 µg/mL (≈ 16.2 µM) | CC(C)Cc1ncc(-c2c[nH]c3ccccc23)o1 [LABRADORIN 1] | inactive | inactive | inactive | inactive | 3.5 µg/mL (≈ 14.6 µM) | 5.1 µg/mL (≈ 21.2 µM) | inactive | inactive | inactive | inactive | inactive | inactive
2 | 9.6 µg/mL (≈ 37.7 µM) | 9.6 µg/mL (≈ 37.7 µM) | 11.4 µg/mL (≈ 44.8 µM) | 27.4 µg/mL (≈ 108 µM) | CCCCCc1ncc(-c2c[nH]c3ccccc23)o1 [LABRADORIN 2] | inactive | inactive | inactive | inactive | 9.7 µg/mL (≈ 38.1 µM) | 58.8 µg/mL (≈ 231 µM) | inactive | inactive | inactive | inactive | inactive | inactive
